In ChEMBL document CHEMBL1155468, “Syntheses and evaluation of anticonvulsant profile and teratogenicity of novel amide derivatives of branched aliphatic carboxylic acids with 4-aminobenzensulfonamide” (J Med Chem, 2010):
Calls of active or inactive are those of the source. The rule behind the calls is not given here.

Key:
Mus musculus [1] = assay: Anticonvulsant activity in CF1 albino mouse assessed as inhibition of subcutaneous pentylenetetrazole-induced seizures at 300 mg/kg, ip after 0.5 hrs; assay type: functional, organism-based; design: dose 300 mg/kg
Outline: (§1)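 Adult male CF no. 1 albino mice (18-25 g) dosed ip with compound suspended in 0.5% methylcellulose (0.01 mL/g). Convulsant: pentylenetetrazol dissolved in 0.9% saline as a 0.85% solution for mice, given subcutaneously.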

Rattus norvegicus [2] = assay: Anticonvulsant activity in Sprague-Dawley rat assessed as inhibition of maximal electroshock-induced seizures at 30 mg/kg, po after 4 hrs
Mus musculus [3] = assay: Anticonvulsant activity in CF1 albino mouse assessed as inhibition of maximal electroshock-induced seizures at 100 mg/kg, ip after 4 hrs; assay type: functional, organism-based; design: dose 100 mg/kg
Outline: (§2)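 Test compounds suspended in 0.5% methylcellulose and given ip to adult male CF no. 1 albino mice (18-25 g) at 0.01 mL/g body weight before maximal electroshock challenge.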

Mus musculus [4] = assay: Anticonvulsant activity in CF1 albino mouse assessed as inhibition of subcutaneous pentylenetetrazole-induced seizures at 30 mg/kg, ip after 4 hrs; assay type: functional, organism-based; design: dose 30 mg/kg; outline: as §1
Mus musculus [5] = assay: Anticonvulsant activity in CF1 albino mouse assessed as inhibition of maximal electroshock-induced seizures at 300 mg/kg, ip after 0.5 hrs; assay type: functional, organism-based; design: dose 300 mg/kg; outline: as §2
Mus musculus [6] = assay: Neurotoxicity in CF1 albino mouse assessed as motor impairment at 30 mg/kg, ip after 0.5 hrs; assay type: toxicity, organism-based; design: dose 30 mg/kg, route intraperitoneal; conditions: in vivo
Mus musculus [7] = assay: Teratogenic effect in SWV mouse assessed as resorptions at 294 mg/kg, ip administered on morning of day 8 of gestation; assay type: toxicity, organism-based; design: dose 294 mg/kg, route intraperitoneal; conditions: in vivo
Outline: (§3)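 SWV inbred mice: two-month-old nulligravid females mated overnight with males and checked for vaginal plugs next morning; gestation onset taken as 10 p.m. the previous night. On gestation day 8.5 each dam got one ip injection, 0.55–2.7 mmol/kg, in 25% aqueous Cremophor EL (vehicle controls dosed alike), 10 μL/g body weight. Litters and implants tallied; resorptions and live fetuses reported as counts with percentages.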

Rattus norvegicus [8] = assay: Anticonvulsant activity in Sprague-Dawley rat assessed as inhibition of maximal electroshock-induced seizures at 30 mg/kg, po after 2 hrs
Mus musculus [9] = assay: Teratogenic effect in SWV mouse assessed as resorptions at 148 mg/kg, ip administered on morning of day 8 of gestation; assay type: toxicity, organism-based; design: dose 148 mg/kg, route intraperitoneal; conditions: in vivo; outline: as §3
Mus musculus [10] = assay: Neurotoxicity in CF1 albino mouse assessed as motor impairment at 100 mg/kg, ip after 0.5 hrs; assay type: toxicity, organism-based; design: dose 100 mg/kg, route intraperitoneal; conditions: in vivo
Mus musculus [11] = assay: Neurotoxicity in CF1 albino mouse assessed as motor impairment at 30 mg/kg, ip after 4 hrs; assay type: toxicity, organism-based; design: dose 30 mg/kg, route intraperitoneal; conditions: in vivo
Mus musculus [12] = assay: Neurotoxicity in CF1 albino mouse assessed as motor impairment at 300 mg/kg, ip after 0.5 hrs; assay type: toxicity, organism-based; design: dose 300 mg/kg, route intraperitoneal; conditions: in vivo
Mus musculus [13] = assay: Anticonvulsant activity in CF1 albino mouse assessed as inhibition of maximal electroshock-induced seizures at 300 mg/kg, ip after 4 hrs; assay type: functional, organism-based; design: dose 300 mg/kg; outline: as §2
Mus musculus [14] = assay: Neurotoxicity in CF1 albino mouse assessed as motor impairment at 100 mg/kg, ip after 4 hrs; assay type: toxicity, organism-based; design: dose 100 mg/kg, route intraperitoneal; conditions: in vivo
Mus musculus [15] = assay: Anticonvulsant activity in CF1 albino mouse assessed as inhibition of subcutaneous pentylenetetrazole-induced seizures at 100 mg/kg, ip after 0.5 hrs; assay type: functional, organism-based; design: dose 100 mg/kg; outline: as §1
Rattus norvegicus [16] = assay: Anticonvulsant activity in Sprague-Dawley rat assessed as inhibition of maximal electroshock-induced seizures at 30 mg/kg, po after 30 mins
Rattus norvegicus [17] = assay: Neurotoxicity in Sprague-Dawley rat assessed as motor impairment at 30 mg/kg, po after 0.25 to 4 hrs; conditions: in vivo
Mus musculus [18] = assay: Anticonvulsant activity in CF1 albino mouse assessed as inhibition of maximal electroshock-induced seizures at 100 mg/kg, ip after 0.5 hrs; assay type: functional, organism-based; design: dose 100 mg/kg; outline: as §2
Mus musculus [19] = assay: Anticonvulsant activity in CF1 albino mouse assessed as inhibition of maximal electroshock-induced seizures at 30 mg/kg, ip after 0.5 hrs; assay type: functional, organism-based; design: dose 30 mg/kg; outline: as §2
Mus musculus [20] = assay: Neurotoxicity in CF1 albino mouse assessed as motor impairment at 300 mg/kg, ip after 4 hrs; assay type: toxicity, organism-based; design: dose 300 mg/kg, route intraperitoneal; conditions: in vivo
Mus musculus [21] = assay: Anticonvulsant activity in CF1 albino mouse assessed as inhibition of subcutaneous pentylenetetrazole-induced seizures at 30 mg/kg, ip after 0.5 hrs; assay type: functional, organism-based; design: dose 30 mg/kg; outline: as §1
Rattus norvegicus [22] = assay: Anticonvulsant activity in Sprague-Dawley rat assessed as inhibition of maximal electroshock-induced seizures at 30 mg/kg, po after 1 hr
Mus musculus [23] = assay: Anticonvulsant activity in CF1 albino mouse assessed as inhibition of maximal electroshock-induced seizures at 30 mg/kg, ip after 4 hrs; assay type: functional, organism-based; design: dose 30 mg/kg; outline: as §2
Mus musculus [24] = assay: Teratogenic effect in SWV mouse assessed as live fetuses at 148 mg/kg, ip administered on morning of day 8 of gestation; assay type: toxicity, organism-based; design: dose 148 mg/kg, route intraperitoneal; conditions: in vivo
Outline: (§4)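 Two-month-old nulligravid SWV females were mated overnight and checked for vaginal plugs the next morning; gestation onset was set at 10 p.m. the previous night. On gestation day 8.5, each dam received a single ip injection (0.55-2.7 mmol/kg range) or vehicle (25% aqueous Cremophor EL) at 10 μL/g body weight. Litters were scored for implants, resorptions, live and dead fetuses, and fetuses with neural tube defects.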

Rattus norvegicus [25] = species: Rattus norvegicus; assay: Protective index, ratio of TD50 for rat to ED50 for maximal electroshock-induced rat seizure model
Mus musculus [26] = assay: Anticonvulsant activity in CF1 albino mouse assessed as inhibition of subcutaneous pentylenetetrazole-induced seizures at 300 mg/kg, ip after 4 hrs; assay type: functional, organism-based; design: dose 300 mg/kg; outline: as §1
Mus musculus [27] = assay: Teratogenic effect in SWV mouse assessed as live fetuses at 294 mg/kg, ip administered on morning of day 8 of gestation; assay type: toxicity, organism-based; design: dose 294 mg/kg, route intraperitoneal; conditions: in vivo; outline: as §4
Mus musculus [28] = assay: Teratogenic effect in SWV mouse assessed as live fetuses at 486 mg/kg, ip administered on morning of day 8 of gestation; assay type: toxicity, organism-based; design: dose 486 mg/kg, route intraperitoneal; conditions: in vivo; outline: as §3
Mus musculus [29] = assay: Teratogenic effect in SWV mouse assessed as fetuses with neural tube deffects at 486 mg/kg, ip administered on morning of day 8 of gestation; assay type: toxicity, organism-based; design: dose 486 mg/kg, route intraperitoneal; conditions: in vivo; outline: as §4
Mus musculus [30] = assay: Teratogenic effect in SWV mouse assessed as resorptions at 486 mg/kg, ip administered on morning of day 8 of gestation; assay type: toxicity, organism-based; design: dose 486 mg/kg, route intraperitoneal; conditions: in vivo; outline: as §3
Mus musculus [31] = assay: Teratogenic effect in SWV mouse assessed as fetuses with neural tube deffects at 294 mg/kg, ip administered on morning of day 8 of gestation; assay type: toxicity, organism-based; design: dose 294 mg/kg, route intraperitoneal; conditions: in vivo; outline: as §4
Mus musculus [32] = assay: Anticonvulsant activity in CF1 albino mouse assessed as inhibition of subcutaneous pentylenetetrazole-induced seizures at 100 mg/kg, ip after 4 hrs; assay type: functional, organism-based; design: dose 100 mg/kg; outline: as §1
Mus musculus [33] = assay: Teratogenic effect in SWV mouse assessed as fetuses with neural tube deffects at 148 mg/kg, ip administered on morning of day 8 of gestation; assay type: toxicity, organism-based; design: dose 148 mg/kg, route intraperitoneal; conditions: in vivo; outline: as §4
Rattus norvegicus [34] = assay: Anticonvulsant activity in po dosed rat assessed as inhibition of maximal electroshock-induced seizures
Rattus norvegicus [35] = assay: Anticonvulsant activity in Sprague-Dawley rat assessed as inhibition of maximal electroshock-induced seizures at 30 mg/kg, po after 15 mins

Compound	Activity (Mus musculus [1])	Activity (Mus musculus [3])	Activity (Mus musculus [4])	Activity (Mus musculus [5])	Activity (Mus musculus [6])	Activity (Rattus norvegicus [8])	Activity (Mus musculus [10])	Activity (Mus musculus [11])	Activity (Mus musculus [12])	Activity (Mus musculus [13])	Activity (Mus musculus [14])	Activity (Mus musculus [15])	Activity (Rattus norvegicus [16])	Activity (Rattus norvegicus [17])	Activity (Mus musculus [19])	Activity (Mus musculus [20])	Activity (Mus musculus [21])	Activity (Mus musculus [23])	Activity (Mus musculus [26])	Activity (Mus musculus [32])	further results
CCC(C)CC(=O)Nc1ccc(S(N)(=O)=O)cc1 (stereo not given)	inactive	inactive	inactive	inactive	Non-toxic	Active	Non-toxic	Non-toxic	Non-toxic	inactive	Non-toxic	inactive	Active	Non-toxic	inactive	Non-toxic	inactive	inactive	inactive	inactive	Activity (Rattus norvegicus [2]): Active; Activity (Mus musculus [7]): 32.5%; Activity (Mus musculus [9]): 10.6%; Activity (Mus musculus [18]): inactive; Activity (Rattus norvegicus [22]): Active; Activity (Mus musculus [24]): 89.4%; Ratio TD50/ED50 (Rattus norvegicus [25]): >30.4; Activity (Mus musculus [27]): 67.5%; Activity (Mus musculus [28]): 32%; Activity (Mus musculus [29]): 9.4%; Activity (Mus musculus [30]): 68%; Activity (Mus musculus [31]): 9.9%; Activity (Mus musculus [33]): 1.1%; ED50 (Rattus norvegicus [34]): 16.4 mg/kg
CC(C)(C)CC(=O)Nc1ccc(S(N)(=O)=O)cc1	inactive	–	inactive	–	Non-toxic	Active	Non-toxic	Non-toxic	Non-toxic	Active	Non-toxic	inactive	–	Non-toxic	inactive	Non-toxic	inactive	inactive	inactive	inactive	Activity (Rattus norvegicus [2]): Active; Activity (Mus musculus [7]): 8.4%; Activity (Mus musculus [9]): 8.6%; Activity (Mus musculus [24]): 91.4%; Ratio TD50/ED50 (Rattus norvegicus [25]): >53.2; Activity (Mus musculus [27]): 91.6%; Activity (Mus musculus [28]): 91.1%; Activity (Mus musculus [29]): 15%; Activity (Mus musculus [30]): 8.9%; Activity (Mus musculus [31]): 3.7%; ED50 (Rattus norvegicus [34]): 9.4 mg/kg
CC(C)C(C(=O)Nc1ccc(S(N)(=O)=O)cc1)C(C)(C)C (stereo not given)	inactive	Active	inactive	inactive	Non-toxic	inactive	Non-toxic	Non-toxic	Non-toxic	Active	Non-toxic	inactive	inactive	Non-toxic	inactive	Non-toxic	inactive	inactive	inactive	inactive	Activity (Rattus norvegicus [35]): inactive; Activity (Rattus norvegicus [22]): inactive; Ratio TD50/ED50 (Rattus norvegicus [25]): >27.7; ED50 (Rattus norvegicus [34]): 18 mg/kg
CCC(C)C(C(=O)Nc1ccc(S(N)(=O)=O)cc1)C(C)C (stereo not given)	inactive	inactive	inactive	inactive	Non-toxic	inactive	Non-toxic	Non-toxic	Non-toxic	inactive	Non-toxic	inactive	inactive	Non-toxic	inactive	Non-toxic	inactive	inactive	inactive	inactive	Activity (Rattus norvegicus [2]): inactive; Activity (Rattus norvegicus [35]): inactive; Activity (Mus musculus [18]): inactive
CC(C)C(C(=O)Nc1ccc(S(N)(=O)=O)cc1)C(C)C	inactive	inactive	inactive	inactive	Non-toxic	inactive	Non-toxic	Non-toxic	Non-toxic	inactive	Non-toxic	inactive	inactive	Non-toxic	inactive	Non-toxic	inactive	inactive	inactive	inactive	Activity (Rattus norvegicus [35]): inactive; Activity (Mus musculus [18]): inactive; Activity (Rattus norvegicus [22]): inactive
CCCC(C(=O)Nc1ccc(S(N)(=O)=O)cc1)C(C)(C)C (stereo not given)	inactive	inactive	inactive	inactive	Non-toxic	inactive	Non-toxic	Non-toxic	Non-toxic	inactive	Non-toxic	inactive	inactive	Non-toxic	inactive	Non-toxic	inactive	inactive	inactive	inactive	Activity (Rattus norvegicus [2]): inactive; Activity (Mus musculus [18]): inactive; Activity (Rattus norvegicus [22]): inactive
